Laboratory results from ChEMBL document CHEMBL3808334, “Synthesis and in vitro evaluation of novel triazine analogues as anticancer agents and their interaction studies with bovine serum albumin” (Eur J Med Chem, 2016).

How the values were obtained:
[1] = Growth inhibition of human UO31 cells assessed as cell growth at 10^-6 M incubated for 48 hrs by sulforhodamine B assay; format: functional; conditions: UO-31, 48 h, read-out: Activity
[2] = system: MDA-MB-231; assay: Growth inhibition of human MDA-MB-231 cells assessed as cell growth at 10^-8 M incubated for 48 hrs by sulforhodamine B assay; format: functional; conditions: MDA-MB-231, 48 h, read-out: Activity
[3] = Growth inhibition of human PC3 cells assessed as cell growth at 10^-8 M incubated for 48 hrs by sulforhodamine B assay; format: functional; conditions: PC-3, 48 h, read-out: Activity
[4] = system: CCRF-CEM; assay: Growth inhibition of human CCRF-CEM cells assessed as cell growth at 10^-5 M incubated for 48 hrs by sulforhodamine B assay; format: functional; conditions: read-out: Activity
Outline: (§1)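 Leukemia line in the five-dose format: five concentrations from 10-fold or ½-log serial dilutions. Plated at 5,000–40,000 cells per well, preincubated 24 h, then compound added for 48 h at 37 °C, 5% CO₂. Sulforhodamine B absorbance read at 515 nm. Growth is computed against time-zero (Tz) and control (C) readings; GI₅₀ is where [(Ti−Tz)/(C−Tz)]×100 = 50.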

[5] = Growth inhibition of human RXF393 cells assessed as cell growth at 10 uM incubated for 48 hrs by sulforhodamine B assay; format: functional; conditions: RXF 393, 48 h, read-out: Activity
[6] = Growth inhibition of human SNB75 cells assessed as cell growth at 10^-5 M incubated for 48 hrs by sulforhodamine B assay; format: functional; conditions: SNB-75, 48 h, read-out: Activity
[7] = system: SN12C; assay: Growth inhibition of human SN12C cells assessed as cell growth at 10^-5 M incubated for 48 hrs by sulforhodamine B assay; format: functional; conditions: read-out: Activity
[8] = Growth inhibition of human SF268 cells assessed as cell growth at 10^-4 M incubated for 48 hrs by sulforhodamine B assay; format: functional; conditions: SF-268, 48 h, read-out: Activity
[9] = system: A549; assay: Growth inhibition of human A549/ATCC cells assessed as cell growth at 10^-5 M incubated for 48 hrs by sulforhodamine B assay; format: functional; conditions: A549, 48 h, read-out: Activity
Outline: (§2)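 Five-dose assay: five concentrations from 10-fold or ½-log serial dilutions. Cells are plated at 5,000–40,000 per well according to doubling time, grown 24 h, then exposed 48 h at 37 °C, 5% CO₂. Fixed with cold 50% TCA (final addition) for 60 min at 4 °C and stained with 0.4% SRB in 1% acetic acid. Bound dye is solubilized in 10 mM Tris base and read at 515 nm. GI₅₀ is where [(Ti−Tz)/(C−Tz)]×100 = 50, with a time-zero plate as Tz.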

[10] = system: MDA-MB-468; assay: Growth inhibition of human MDA-MB-468 cells incubated for 48 hrs by sulforhodamine B assay; format: functional; conditions: MDA-MB-468, 48 h
Outline: (§3)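 Cells were plated at 5,000–40,000 per well according to doubling time and preincubated 24 h at 37 °C in 5% CO2; time-zero plates were then TCA-fixed. Five concentrations (10-fold or ½-log dilutions, DMSO stock) were incubated 48 h. Cells were TCA-fixed, stained with 0.4% SRB and read at 515 nm. GI50 was taken where [(Ti−Tz)/(C−Tz)]×100 = 50.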

[11] = Growth inhibition of human MOLT4 cells assessed as cell growth at 10^-5 M incubated for 48 hrs by sulforhodamine B assay; format: functional; conditions: MOLT-4, 48 h, read-out: Activity
[12] = Growth inhibition of human SF295 cells assessed as cell growth at 10^-4 M incubated for 48 hrs by sulforhodamine B assay; format: functional; conditions: SF-295, 48 h, read-out: Activity
[13] = Growth inhibition of human OVCAR3 cells incubated for 48 hrs by sulforhodamine B assay; format: functional; conditions: OVCAR-3, 48 h; outline: as §3
[14] = system: CCRF-CEM; assay: Growth inhibition of human CCRF-CEM cells assessed as cell growth at 10^-8 M incubated for 48 hrs by sulforhodamine B assay; format: functional; conditions: read-out: Activity; outline: as §1
[15] = system: MDA-MB-231; assay: Growth inhibition of human MDA-MB-231 cells incubated for 48 hrs by sulforhodamine B assay; format: functional; conditions: MDA-MB-231, 48 h; outline: as §3
[16] = Growth inhibition of human Hs 578T cells assessed as cell growth at 10 uM incubated for 48 hrs by sulforhodamine B assay; format: functional; conditions: read-out: Activity
[17] = Growth inhibition of human Hs 578T cells incubated for 48 hrs by sulforhodamine B assay; format: functional; outline: as §3
[18] = system: 786-0; assay: Growth inhibition of human 786-0 cells assessed as cell growth at 10^-6 M incubated for 48 hrs by sulforhodamine B assay; format: functional; conditions: 786-0, 48 h, read-out: Activity; outline: as §2
[19] = system: ACHN; assay: Growth inhibition of human ACHN cells assessed as cell growth at 10^-5 M incubated for 48 hrs by sulforhodamine B assay; format: functional; conditions: read-out: Activity; outline: as §2
[20] = Growth inhibition of human SW620 cells incubated for 48 hrs by sulforhodamine B assay; format: functional; conditions: SW-620, 48 h; outline: as §3
[21] = biological target: Albumin (Bos taurus, UniProt P02769); assay: Binding affinity to bovine serum albumin assessed as red shift in emission intensity up to 20 uM by fluorescence spectroscopic analysis relative to control; format: ADME; conditions: cattle, isolated protein
Outline: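 Fluorescence titration of 10 µM BSA in 0.1 M phosphate buffer pH 7.4 with compound at 0–20 µM, diluted from DMSO stocks. Excitation 280 nm, slit 10 nm, 1 cm quartz cell, 300 K. Changes in the 350 nm Trp emission, new bands near 370–373 nm and isoemissive points are read against BSA alone.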

[22] = system: U-251; assay: Growth inhibition of human U251 cells assessed as cell growth at 10 uM incubated for 48 hrs by sulforhodamine B assay; format: functional; conditions: U-251, 48 h, read-out: Activity
[23] = system: U-251; assay: Growth inhibition of human U251 cells assessed as cell growth at 10^-8 M incubated for 48 hrs by sulforhodamine B assay; format: functional; conditions: U-251, 48 h, read-out: Activity
[24] = Growth inhibition of human Caki1 cells assessed as cell growth at 10 uM incubated for 48 hrs by sulforhodamine B assay; format: functional; conditions: CAKI-1, 48 h, read-out: Activity
Outline: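 Primary screen at one dose (10 µM) across 60 human cancer cell lines. Readout was growth percent relative to untreated control and time-zero.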

[25] = system: SN12C; assay: Growth inhibition of human SN12C cells assessed as cell growth at 10^-7 M incubated for 48 hrs by sulforhodamine B assay; format: functional; conditions: read-out: Activity
[26] = read-out: LC50 (the source's name)
[27] = read-out: pLC50 (the source's name) (converted)

Albumin, sequence (P02769 whole entry): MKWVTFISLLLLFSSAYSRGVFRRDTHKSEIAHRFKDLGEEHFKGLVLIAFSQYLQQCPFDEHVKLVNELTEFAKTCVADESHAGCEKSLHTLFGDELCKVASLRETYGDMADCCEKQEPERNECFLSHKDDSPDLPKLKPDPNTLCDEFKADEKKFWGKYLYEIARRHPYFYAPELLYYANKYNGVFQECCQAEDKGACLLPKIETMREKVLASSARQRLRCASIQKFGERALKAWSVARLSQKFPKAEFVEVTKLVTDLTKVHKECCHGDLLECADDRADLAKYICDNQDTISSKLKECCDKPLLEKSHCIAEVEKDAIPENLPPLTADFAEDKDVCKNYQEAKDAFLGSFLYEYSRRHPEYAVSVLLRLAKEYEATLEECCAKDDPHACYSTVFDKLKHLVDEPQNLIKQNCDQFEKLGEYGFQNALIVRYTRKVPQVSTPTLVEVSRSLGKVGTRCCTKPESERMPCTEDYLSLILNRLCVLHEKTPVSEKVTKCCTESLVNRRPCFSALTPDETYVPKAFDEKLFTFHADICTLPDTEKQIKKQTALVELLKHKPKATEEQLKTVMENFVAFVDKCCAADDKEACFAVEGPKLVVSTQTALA

SMILES: Fc1ccc(-c2nc(Nc3ccc(-c4nc5ccccc5[nH]4)cc3)nc(N3CCOCC3)n2)cc1
- growth at 1 µM [1]: 90%
- growth at 0.01 µM [2]: 92%
- growth at 0.01 µM [3]: 100%
- growth at 10 µM [4]: 7%
- growth at 10 µM [5]: -67.5%
- growth at 10 µM [6]: 1%
- growth at 10 µM [7]: 12%
- growth at 100 µM [8]: -4%
- growth at 10 µM [9]: 3%
- GI50 ([10]; read-out: GI50): 2.92 µM
- CC50 [10, 26]: > 100 µM
- TGI ([10]; read-out: TGI): 7.65 µM
- GI50 ([10]; read-out: pGI50 (converted)): 2.95 µM
- CC50 [10, 27]: > 100 µM
- TGI ([10]; read-out: pTGI (converted)): 7.59 µM
- growth at 10 µM [11]: -23%
- growth at 100 µM [12]: -35%
- GI50 ([13]; read-out: GI50): 1.82 µM
- TGI ([13]; read-out: TGI): 3.91 µM
- GI50 ([13]; read-out: pGI50 (converted)): 1.82 µM
- TGI ([13]; read-out: pTGI (converted)): 3.89 µM
- growth at 0.01 µM [14]: 102%
- GI50 ([15]; read-out: GI50): 1.63 µM
- CC50 [15, 26]: > 100 µM
- TGI ([15]; read-out: TGI): 4.76 µM
- GI50 ([15]; read-out: pGI50 (converted)): 1.62 µM
- CC50 [15, 27]: > 100 µM
- TGI ([15]; read-out: pTGI (converted)): 4.79 µM
- growth at 10 µM [16]: -11.9%
- GI50 ([17]; read-out: GI50): 1.76 µM
- CC50 [17, 26]: > 100 µM
- TGI ([17]; read-out: TGI): 6.96 µM
- GI50 ([17]; read-out: pGI50 (converted)): 1.78 µM
- CC50 [17, 27]: > 100 µM
- TGI ([17]; read-out: pTGI (converted)): 6.92 µM
- growth at 1 µM [18]: 73%
- growth at 10 µM [19]: 3%
- GI50 ([20]; read-out: GI50): 2.19 µM
- CC50 [20, 26]: > 100 µM
- TGI ([20]; read-out: TGI): 4.8 µM
- GI50 ([20]; read-out: pGI50 (converted)): 2.19 µM
- CC50 [20, 27]: > 100 µM
- TGI ([20]; read-out: pTGI (converted)): 4.79 µM
- Activity [21]: 23 nm
- growth at 10 µM [22]: 6.38%
- growth at 0.01 µM [23]: 101%
- growth at 10 µM [24]: -56.6%
- growth at 0.1 µM [25]: 90%
